Compound activity (PubChem)
TRPML3 agonist = human TRPML3 channel agonists, primary screen, cell-based, HEK293 TRPML3-YFP, Fluo-8 calcium fluorescence, 3 µM; Mucolipin-3 (Homo sapiens), Q8TDD5; activation, % at 3 µM; AID 1448, 2008; 100% = the carbachol control signal; 220,000 compounds, 0.29% hits;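 active = activation above its plate's cutoff, the mean activation of the plate's test wells plus 3 SD, cut at about 12% in these data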;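 note: 0% = DMSO only wells and 100% = carbachol wells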
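Test system: HEK293 cells stably carrying human TRPML3-YFP; Doses: single dose, 3 µM final nominal compound, 0.3% DMSO final; Schedule: dye loading 1 h 37 °C then 30 min ambient, 125 s read; Technique: Fluo-8 calcium fluorescence; Benchmarks: high control carbachol 87 µM, low control DMSO.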
zfTRPN1 agonist = zebrafish TRPN1 channel agonists, primary screen, cell-based, HEK293, calcium fluorescence; HEK293 zebrafish TRPN1-YFP, Fluo-8 calcium fluorescence; 100% = response to 87 µM carbachol; activation, % at 3 µM; 220,000 compounds, 0.18% hits; transient receptor potential cation channel N1 (TRPN1/NompC), Danio rerio;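 active = activation above its plate's cutoff, the mean activation of test wells on that plate plus 3 SD, cut at about 19% in these data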;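 note: 0% = DMSO alone and 100% = 87 µM carbachol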
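Material – zebrafish TRPN1-YFP in HEK293 cells · Doses – 3 µM single point · Schedule – dye 1 h 37 °C plus 30 min RT · Signal – Fluo-8 calcium fluorescence, excitation 470-495 nm, emission 515-575 nm · Read-out – % activation versus carbachol response · Control set – carbachol high, DMSO low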
V1aR counter = agonists of human V1a receptor, primary screen, counter-screen for OXTR agonist project, fluorescence, CHO-V1R cells. Vasopressin V1a receptor (Homo sapiens), P37288. Fluo-8 calcium fluorescence, agonist mode; 0% DMSO, 100% 3 nM vasopressin. activation, % at 3 µM. 320,000 compounds, 0.25% hits. AID 2797, 2010;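 active = activation above the mean activation of all tested compounds plus 3 SD, per screening run, cut at about 20% in these data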;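 note: signal is peak over basal fluorescence ratio across a 100 second FLIPR read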
OXTR potentiator = human OXTR potentiators, primary screen, fluorescence, CHO-OTR cells, Fluo-8 calcium; 320,000 compounds, 0.061% hits; AID 2445, 2010; Oxytocin receptor (Homo sapiens), P30559; activation, % at 3 µM; Fluo-8 calcium fluorescence, potentiator mode; 0% = oxytocin EC15, 100% = EC100;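 active = activation above that plate's cutoff, the mean activation of tested compounds plus 3 SD, cut at about 6.6% in these data, passing the limit was not always enough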;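 note: 100% uses oxytocin at 75 nM as the full agonist control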
Target sequence (P30559 whole entry, looked up): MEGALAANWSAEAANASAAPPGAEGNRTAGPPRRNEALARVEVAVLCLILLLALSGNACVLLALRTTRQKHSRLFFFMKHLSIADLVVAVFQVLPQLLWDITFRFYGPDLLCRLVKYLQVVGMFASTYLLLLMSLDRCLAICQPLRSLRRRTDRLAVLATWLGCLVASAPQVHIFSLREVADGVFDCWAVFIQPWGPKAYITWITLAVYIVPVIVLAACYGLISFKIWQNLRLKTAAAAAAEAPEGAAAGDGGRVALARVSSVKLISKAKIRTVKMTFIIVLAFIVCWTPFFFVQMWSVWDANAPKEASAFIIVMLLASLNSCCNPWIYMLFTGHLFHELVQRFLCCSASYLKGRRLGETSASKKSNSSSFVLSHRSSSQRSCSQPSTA
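Material: human OTR in CHO cells. Compound: 3.0 µM, one dose. Timing: compound 6 min at room temperature before oxytocin, 100 s read. Evaluation: % activation of max/min ratio relative to oxytocin controls. Replication: single well per compound, singlicate. Signal: Fluo-8 calcium dye fluorescence.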
OXTR agonist = human OXTR agonists, primary screen, fluorescence, CHO-OTR cells, Fluo-8 calcium | Oxytocin receptor (Homo sapiens), P30559 | Fluo-8 calcium fluorescence; normalized: DMSO 0%, oxytocin 100% | activation, % at 3 µM | 320,000 compounds, 0.32% hits | AID 2435, 2010;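 active = activation above the mean of all tested compounds plus 3 SD, cutoff set per screening run, cut at about 20% in these data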;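 note: peak over basal fluorescence ratio from a 100 s FLIPR kinetic read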
V1R ag confirm = V1a receptor agonists, calcium signal, confirmation, Fluo-8 calcium fluorescence, CHO-V1R cells; 180 compounds, 20% hits; shares compounds with V1aR counter; agonist; activation, % at 3 µM;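 active = average activation exceeds primary screen hit cutoff, cut at about 21% in these data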;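 note: peak over basal fluorescence ratio during a 100 s FLIPR read; 0% = DMSO only wells and 100% = 3 nM vasopressin wells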
OXTR ag counter = human OXTR agonists, counter-screen for V1R agonist project, fluorescence, CHO-OTR cells, triplicate. 180 compounds, 10% hits. activation, % at 3 µM. shares compounds with V1aR counter. Fluo-8 calcium fluorescence;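 active = mean activation over three repeats above the cutoff from the earlier oxytocin receptor agonist screen, cut at about 20% in these data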;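 note: peak over minimum fluorescence ratio within a 100 second FLIPR read; 0% = DMSO only wells and 100% = oxytocin high control wells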
The depositor's hits bear a star; . = no result shown. Compounds with a hit are over-represented: about 0.55% of the library has one in this group of screens.

SMILES | TRPML3 agonist | zfTRPN1 agonist | V1aR counter | OXTR potentiator | OXTR agonist | V1R ag confirm | OXTR ag counter
Cc1noc(C(F)(F)F)c1C(=O)NNC(=O)c1cccc(C(F)(F)F)c1 | 1 | 0 | 20* | -3 | -1 | 1 | 0
COc1cccc(-c2c(C(=O)N/N=C(\C)c3ccc(Cl)s3)nnn2-c2nonc2N)c1 | . | . | 25* | -6 | 18 | 8 | 1
Cc1ccc(C(C)NC(=S)NCc2ccc(F)cc2)c(C)c1 (stereo not given) | . | . | 23* | -16 | 3 | 4 | 2
O=C(NCc1nnc2c(C(F)(F)F)cc(Cl)cn12)c1cccs1 | . | . | 1 | -7 | 0 | . | .
Cc1ccc(-c2nn(-c3ccccc3)cc2C(=O)NCC2CCCO2)cc1 (stereo not given) | . | . | -2 | -8 | -2 | . | .
Cc1cccc(CSC(=N)N)c1 | 0 | 1 | 2 | -10 | 0 | . | .
C/C(=N/NC(=O)c1ccncc1)c1cc2ccc(O)cc2oc1=O | 3 | 1 | 30* | -11 | 18 | 584* | 700*
COc1ccc(N=C2SCC(=O)N2CCc2ccc(OC)c(OC)c2)cc1 | 2 | 5 | 2 | -6 | 1 | . | .
CC(C)c1ccc(OCC(=O)NCc2ccccc2)cc1 | . | . | 0 | -4 | -2 | . | .
c1ccc2oc(-c3ccn[nH]3)cc2c1 | 0 | -1 | -1 | -4 | 0 | . | .
COc1ccc2sc(N(CCN(C)C)C(=O)c3ccc4ccccc4c3)nc2c1 | . | . | 1 | -7 | 1 | . | .
O=C(NC(=S)N1CCOCC1)c1cc2ccccc2o1 | 1 | 1 | 0 | 7 | -1 | . | .
CCC(NC(=O)c1cc(COc2ccc(C)nc2)on1)c1ccc(C)cc1 (stereo not given) | . | . | 23* | -18 | 12 | 13 | 13
COc1ccc(CCNCC(O)COc2cccc(Br)c2)cc1OC (stereo not given) | 2 | 2 | 1 | -4 | 0 | . | .
COc1ccc(/C=N/NC(=O)c2nnn(-c3nonc3N)c2-c2cccc(OC)c2)cc1 | . | . | 26* | -5 | 16 | 25* | 25*
O=C(c1ccccc1NS(=O)(=O)c1ccc(Cl)cc1)N1CCc2ccccc21 | 0 | 0 | 21* | 1 | -1 | 1 | 0
Cc1ccc(C)c(CN2CCC(CNC(=O)Nc3ccc(C)c(C)c3)CC2)c1 | . | . | 3 | -20 | 3 | . | .
Cc1cc(S(=O)(=O)Nc2ccc(C(=O)NCC3(N(C)C)CCCCC3)cc2)ccc1F | . | . | 1 | -15 | 0 | . | .
Nc1nc(-c2ccccn2)nc(N)c1Cc1ccc(Cl)cc1Cl | 2 | 3 | 22* | -11 | 15 | 7 | 4
CCCCCCCCCCC[N+](C)(C)CC/C=C1/c2ccccc2Sc2ccc(Cl)cc21 | . | . | 38* | -13 | 1 | 11 | 17
Clc1ncccc1-c1nc2ccccc2s1 | 0 | -2 | -2 | 4 | -2 | . | .
Cc1ccc(/C=N/NC(=O)c2nnn(-c3nonc3N)c2-c2ccc3c(c2)OCO3)s1 | . | . | 30* | -4 | 12 | 14 | 3
CC1CCc2c(cnc3ncnn23)C1 (stereo not given) | 0 | 1 | 0 | -6 | 1 | . | .
COc1ccc(Cl)cc1C(=O)NNC(=S)NC(=O)c1cc(-c2ccccc2)nc2ccccc12 | 1 | 5 | 26* | -22 | 14 | 35* | 21*
Cc1cccc(N/C(N)=N/c2nc(C)cc(C)n2)c1 | 6 | 6 | 21* | -21 | 11 | 6 | 0
SMILES | TRPML3 agonist | zfTRPN1 agonist | V1aR counter | OXTR potentiator | OXTR agonist | V1R ag confirm | OXTR ag counter
CC(=O)c1ccc(OCC(=O)Nc2cccc(S(=O)(=O)N3CCCC3)c2)cc1 | . | . | 11 | -14 | 15 | . | .
CCC(C)C(NC(=O)OCc1ccccc1)C(=O)NC(Cc1ccc(O)cc1)C(=O)OC (stereo not given) | 2 | 8 | 27* | -26 | 17 | 4 | 18
CCOc1cccc(-c2c(C(=O)N/N=C/c3cccs3)nnn2-c2nonc2N)c1 | . | . | 24* | -5 | 19 | 14 | 7
CC(=O)n1cc([C@H]2C=C(C(=O)NCc3ccccc3)O[C@@H](OCc3ccc(CO)cc3)C2)c2ccccc21 | 0 | 1 | 1 | -14 | 2 | . | .
CCCCCCCCCCOC(=O)Cn1c(COc2ccccc2OC)[n+](C)c2ccccc21 | . | . | 56* | -15 | 10 | 12 | 20
Cc1ccc(NS(=O)(=O)c2ccc(C(=O)N3CCCCCC3)cc2)cc1 | . | . | 21* | -12 | 14 | 13 | 17
O=c1cc(Nc2ccc3c(c2)OCCO3)[nH]c(=O)n1C1CCCCC1 | 1 | 2 | 3 | -11 | 4 | . | .
O=C(O)c1cccc(CSc2nc(-c3ccc(Cl)cc3)cc(C(F)(F)F)n2)c1 | 0 | -2 | 21* | -13 | 18 | 6 | 5
O=C(Nc1ccc2c(c1)OCCO2)C(=O)NC1CC1 | . | . | -1 | -7 | 1 | . | .
COc1ccc(C(=O)N/N=C/c2sc3ccccc3c2O)cc1 | 1 | 4 | 7 | -9 | 10 | . | .
